Experimental findings from ChEMBL document CHEMBL1250448, “Inhibitor hijacking of Akt activation” (Nat Chem Biol, 2009) are described below.

Test [1] has as its target RAC-alpha serine/threonine-protein kinase (Homo sapiens, UniProt P31749). Put plainly: Inhibition of AKT1 at 1 uM in presence of 10 uM ATP by Select Screen kinase assay relative to untreated control. The procedure, abridged: (§1)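 Single-point screen at 1 μM against a panel of 220 purified kinases, run by Invitrogen staff as a SelectScreen profiling service. Read-out is percent inhibition of kinase activity.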

For test [2], the target named is Serine/threonine-protein kinase B-raf (Homo sapiens) (UniProt P15056). The experiment in a line: Inhibition of BRAF at 1 uM in presence of 100 uM ATP by Select Screen kinase assay relative to untreated control. A digest of the protocol: as §1
Test [3] addresses T1, Tyrosine-protein kinase receptor TYRO3 (Homo sapiens) (UniProt Q06418).
T1 sequence (whole entry): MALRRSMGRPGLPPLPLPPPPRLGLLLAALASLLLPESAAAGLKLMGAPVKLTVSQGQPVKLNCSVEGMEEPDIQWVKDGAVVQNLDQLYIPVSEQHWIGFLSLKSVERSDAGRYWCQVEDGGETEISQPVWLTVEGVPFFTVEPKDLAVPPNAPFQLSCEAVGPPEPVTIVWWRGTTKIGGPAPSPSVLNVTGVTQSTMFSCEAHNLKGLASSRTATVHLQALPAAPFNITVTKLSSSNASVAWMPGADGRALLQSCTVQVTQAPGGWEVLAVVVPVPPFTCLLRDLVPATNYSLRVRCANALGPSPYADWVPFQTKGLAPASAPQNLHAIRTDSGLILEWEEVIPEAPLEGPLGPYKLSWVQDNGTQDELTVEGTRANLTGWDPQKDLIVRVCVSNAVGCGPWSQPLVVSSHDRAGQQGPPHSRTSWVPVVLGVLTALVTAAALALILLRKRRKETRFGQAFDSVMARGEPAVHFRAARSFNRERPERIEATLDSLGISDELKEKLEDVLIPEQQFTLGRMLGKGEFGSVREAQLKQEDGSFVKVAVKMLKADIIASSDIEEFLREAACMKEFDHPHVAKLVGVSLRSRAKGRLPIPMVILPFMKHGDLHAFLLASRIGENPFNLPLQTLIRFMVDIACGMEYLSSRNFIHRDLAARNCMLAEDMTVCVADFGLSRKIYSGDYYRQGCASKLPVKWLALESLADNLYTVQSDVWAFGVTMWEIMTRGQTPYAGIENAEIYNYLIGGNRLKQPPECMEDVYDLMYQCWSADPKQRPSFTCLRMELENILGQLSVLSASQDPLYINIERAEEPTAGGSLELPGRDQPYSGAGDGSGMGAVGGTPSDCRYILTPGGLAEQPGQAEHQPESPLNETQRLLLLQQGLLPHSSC
Put plainly: Inhibition of TYRO3 at 1 uM in presence of 10 uM ATP by Select Screen kinase assay relative to untreated control. A digest of the protocol: (§2)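 Commercial SelectScreen profiling panel of 220 purified kinases. Each kinase was tested at a single inhibitor concentration of 1 μM, and activity was expressed as percent inhibition.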

Test [4] concerns the target Ephrin type-A receptor 2 (Homo sapiens) (UniProt P29317). The experiment in a line: Inhibition of EPHA2 at 1 uM in presence of 10 uM ATP by Select Screen kinase assay relative to untreated control. A digest of the protocol: as §1
Test [5] deals with T2, Ephrin type-A receptor 8 (Homo sapiens) (UniProt P29322).
T2 sequence (whole entry): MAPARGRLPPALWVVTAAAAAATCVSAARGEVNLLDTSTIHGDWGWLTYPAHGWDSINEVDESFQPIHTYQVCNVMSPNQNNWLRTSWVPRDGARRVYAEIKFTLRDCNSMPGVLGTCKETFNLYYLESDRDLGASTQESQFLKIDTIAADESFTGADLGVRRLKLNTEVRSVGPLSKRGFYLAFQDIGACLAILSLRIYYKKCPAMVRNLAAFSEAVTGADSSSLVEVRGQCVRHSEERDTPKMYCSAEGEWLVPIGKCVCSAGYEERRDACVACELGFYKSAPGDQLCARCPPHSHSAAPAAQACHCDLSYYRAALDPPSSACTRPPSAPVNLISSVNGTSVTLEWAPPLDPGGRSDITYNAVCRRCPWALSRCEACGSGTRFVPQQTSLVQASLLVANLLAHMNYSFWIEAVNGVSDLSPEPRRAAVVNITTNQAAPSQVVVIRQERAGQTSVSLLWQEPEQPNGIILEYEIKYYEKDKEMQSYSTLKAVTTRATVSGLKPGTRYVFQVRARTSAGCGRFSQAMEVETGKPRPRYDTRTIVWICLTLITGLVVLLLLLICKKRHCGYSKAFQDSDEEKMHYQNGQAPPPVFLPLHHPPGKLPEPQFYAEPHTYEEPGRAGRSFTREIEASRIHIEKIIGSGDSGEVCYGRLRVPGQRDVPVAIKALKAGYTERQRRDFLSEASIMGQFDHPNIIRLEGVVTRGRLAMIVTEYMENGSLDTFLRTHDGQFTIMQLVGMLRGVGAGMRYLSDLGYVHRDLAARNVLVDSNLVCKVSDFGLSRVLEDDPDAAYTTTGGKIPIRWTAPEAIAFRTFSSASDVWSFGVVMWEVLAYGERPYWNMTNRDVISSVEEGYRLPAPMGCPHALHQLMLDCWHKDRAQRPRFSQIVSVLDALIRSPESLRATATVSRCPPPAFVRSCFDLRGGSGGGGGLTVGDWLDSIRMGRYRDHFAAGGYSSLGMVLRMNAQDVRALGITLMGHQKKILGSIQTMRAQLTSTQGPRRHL
The experiment in a line: Inhibition of EPHA8 at 1 uM in presence of 10 uM ATP by Select Screen kinase assay relative to untreated control. The procedure, abridged: as §1

Test [6] addresses Receptor tyrosine-protein kinase erbB-4 (Homo sapiens) (UniProt Q15303). The experiment in a line: Inhibition of ERBB4 at 1 uM in presence of 10 uM ATP by Select Screen kinase assay relative to untreated control. A digest of the protocol: as §1
The target in test [7] is Fibroblast growth factor receptor 1 (Homo sapiens) (UniProt P11362). Put plainly: Inhibition of FGFR1 at 1 uM in presence of 10 uM ATP by Select Screen kinase assay relative to untreated control. A digest of the protocol: as §1
The target in test [8] is Mitogen-activated protein kinase kinase kinase 8 (Homo sapiens) (UniProt P41279). Put plainly: Inhibition of MAP3K8 at 1 uM in presence of 100 uM ATP by Select Screen kinase assay relative to untreated control. The procedure, abridged:
(§3)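 Single-concentration profiling at 1 μM against a panel of 220 purified kinases, run as an outsourced SelectScreen kinase profiling service. Activity is expressed as percent inhibition.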

Test [9] addresses Macrophage-stimulating protein receptor (Homo sapiens) (UniProt Q04912). The experiment in a line: Inhibition of MST1R at 1 uM in presence of 10 uM ATP by Select Screen kinase assay relative to untreated control. The procedure, abridged:
as §3

The target of test [10] is Myosin light chain kinase 2, skeletal/cardiac muscle (Homo sapiens) (UniProt Q9H1R3). Put plainly: Inhibition of MYLK2 at 1 uM in presence of 100 uM ATP by Select Screen kinase assay relative to untreated control. The procedure, abridged: as §3
Test [11] deals with High affinity nerve growth factor receptor (Homo sapiens) (UniProt P04629). The experiment in a line: Inhibition of NTRK1 at 1 uM in presence of 100 uM ATP by Select Screen kinase assay relative to untreated control. A digest of the protocol:
as §2

Mitogen-activated protein kinase kinase kinase 8 (Homo sapiens), sequence (P41279 whole entry): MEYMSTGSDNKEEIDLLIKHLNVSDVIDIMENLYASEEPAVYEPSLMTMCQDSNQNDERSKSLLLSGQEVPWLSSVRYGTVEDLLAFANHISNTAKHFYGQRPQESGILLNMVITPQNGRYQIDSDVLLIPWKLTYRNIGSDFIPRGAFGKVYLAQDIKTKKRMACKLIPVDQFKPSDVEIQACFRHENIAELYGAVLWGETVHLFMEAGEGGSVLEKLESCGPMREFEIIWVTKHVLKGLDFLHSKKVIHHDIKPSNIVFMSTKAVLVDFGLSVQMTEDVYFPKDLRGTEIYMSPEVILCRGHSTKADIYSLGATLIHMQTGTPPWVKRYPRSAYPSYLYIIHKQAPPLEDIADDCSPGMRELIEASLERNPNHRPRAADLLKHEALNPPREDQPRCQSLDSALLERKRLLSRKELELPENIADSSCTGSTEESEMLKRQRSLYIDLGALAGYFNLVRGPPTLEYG
Macrophage-stimulating protein receptor (Homo sapiens), sequence (Q04912 25-304 limits assumed): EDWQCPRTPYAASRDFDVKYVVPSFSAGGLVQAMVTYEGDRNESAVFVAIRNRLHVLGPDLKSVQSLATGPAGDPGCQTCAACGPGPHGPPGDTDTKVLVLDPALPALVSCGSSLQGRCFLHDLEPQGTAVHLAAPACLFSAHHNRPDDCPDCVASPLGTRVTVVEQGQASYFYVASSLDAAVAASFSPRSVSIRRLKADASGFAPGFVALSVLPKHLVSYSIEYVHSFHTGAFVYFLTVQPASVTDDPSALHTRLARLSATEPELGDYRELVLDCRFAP
Macrophage-stimulating protein receptor (Homo sapiens), sequence (Q04912 310-1400 limits assumed): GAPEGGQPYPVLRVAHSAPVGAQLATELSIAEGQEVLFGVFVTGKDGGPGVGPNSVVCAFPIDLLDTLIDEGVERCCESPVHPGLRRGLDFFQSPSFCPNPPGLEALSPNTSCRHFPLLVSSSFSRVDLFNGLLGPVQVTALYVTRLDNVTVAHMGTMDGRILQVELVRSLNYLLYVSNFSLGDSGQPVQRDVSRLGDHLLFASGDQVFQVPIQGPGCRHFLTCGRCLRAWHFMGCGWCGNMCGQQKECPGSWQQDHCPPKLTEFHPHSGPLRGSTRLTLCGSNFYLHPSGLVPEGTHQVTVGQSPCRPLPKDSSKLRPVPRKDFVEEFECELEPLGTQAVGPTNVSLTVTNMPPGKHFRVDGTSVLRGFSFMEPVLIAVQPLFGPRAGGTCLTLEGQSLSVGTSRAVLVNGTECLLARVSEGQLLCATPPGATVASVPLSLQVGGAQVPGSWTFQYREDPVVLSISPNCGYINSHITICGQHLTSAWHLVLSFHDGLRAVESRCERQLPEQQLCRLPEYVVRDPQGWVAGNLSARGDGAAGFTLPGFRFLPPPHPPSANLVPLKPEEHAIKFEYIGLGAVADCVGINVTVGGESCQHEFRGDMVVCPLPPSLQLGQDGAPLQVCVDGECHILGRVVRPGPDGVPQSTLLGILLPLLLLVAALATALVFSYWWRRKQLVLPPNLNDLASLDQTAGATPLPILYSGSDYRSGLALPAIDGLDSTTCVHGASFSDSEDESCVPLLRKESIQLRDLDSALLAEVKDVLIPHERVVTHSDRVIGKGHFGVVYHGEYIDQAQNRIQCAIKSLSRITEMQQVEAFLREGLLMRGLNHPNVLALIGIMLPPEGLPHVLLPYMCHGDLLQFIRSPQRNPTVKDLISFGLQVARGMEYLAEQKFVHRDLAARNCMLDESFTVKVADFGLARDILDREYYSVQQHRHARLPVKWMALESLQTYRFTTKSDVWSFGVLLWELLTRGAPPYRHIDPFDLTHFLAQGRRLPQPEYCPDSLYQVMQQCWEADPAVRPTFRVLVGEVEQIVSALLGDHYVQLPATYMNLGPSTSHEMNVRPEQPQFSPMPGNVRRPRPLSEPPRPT
Fibroblast growth factor receptor 1 (Homo sapiens), sequence (P11362 22-822 limits assumed): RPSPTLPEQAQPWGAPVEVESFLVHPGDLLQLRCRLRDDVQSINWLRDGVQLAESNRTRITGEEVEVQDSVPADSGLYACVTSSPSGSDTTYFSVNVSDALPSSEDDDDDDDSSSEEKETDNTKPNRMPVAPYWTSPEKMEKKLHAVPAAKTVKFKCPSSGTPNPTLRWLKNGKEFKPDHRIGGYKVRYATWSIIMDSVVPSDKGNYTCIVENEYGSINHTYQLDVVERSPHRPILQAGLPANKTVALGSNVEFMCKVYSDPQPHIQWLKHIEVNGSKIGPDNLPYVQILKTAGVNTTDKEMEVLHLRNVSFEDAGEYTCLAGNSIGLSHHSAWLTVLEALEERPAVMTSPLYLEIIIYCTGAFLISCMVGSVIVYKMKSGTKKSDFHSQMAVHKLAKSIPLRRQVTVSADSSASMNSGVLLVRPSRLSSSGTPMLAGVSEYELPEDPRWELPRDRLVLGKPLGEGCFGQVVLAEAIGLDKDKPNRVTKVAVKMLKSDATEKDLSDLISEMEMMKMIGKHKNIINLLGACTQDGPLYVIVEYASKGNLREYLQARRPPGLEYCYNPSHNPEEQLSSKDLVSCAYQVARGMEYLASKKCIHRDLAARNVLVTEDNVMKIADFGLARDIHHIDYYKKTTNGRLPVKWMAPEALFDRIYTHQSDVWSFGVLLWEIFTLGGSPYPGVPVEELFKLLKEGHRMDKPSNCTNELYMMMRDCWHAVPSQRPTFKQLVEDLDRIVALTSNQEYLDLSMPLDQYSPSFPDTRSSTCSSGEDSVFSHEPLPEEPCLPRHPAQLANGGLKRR
High affinity nerve growth factor receptor (Homo sapiens), sequence (P04629 33-796 limits assumed): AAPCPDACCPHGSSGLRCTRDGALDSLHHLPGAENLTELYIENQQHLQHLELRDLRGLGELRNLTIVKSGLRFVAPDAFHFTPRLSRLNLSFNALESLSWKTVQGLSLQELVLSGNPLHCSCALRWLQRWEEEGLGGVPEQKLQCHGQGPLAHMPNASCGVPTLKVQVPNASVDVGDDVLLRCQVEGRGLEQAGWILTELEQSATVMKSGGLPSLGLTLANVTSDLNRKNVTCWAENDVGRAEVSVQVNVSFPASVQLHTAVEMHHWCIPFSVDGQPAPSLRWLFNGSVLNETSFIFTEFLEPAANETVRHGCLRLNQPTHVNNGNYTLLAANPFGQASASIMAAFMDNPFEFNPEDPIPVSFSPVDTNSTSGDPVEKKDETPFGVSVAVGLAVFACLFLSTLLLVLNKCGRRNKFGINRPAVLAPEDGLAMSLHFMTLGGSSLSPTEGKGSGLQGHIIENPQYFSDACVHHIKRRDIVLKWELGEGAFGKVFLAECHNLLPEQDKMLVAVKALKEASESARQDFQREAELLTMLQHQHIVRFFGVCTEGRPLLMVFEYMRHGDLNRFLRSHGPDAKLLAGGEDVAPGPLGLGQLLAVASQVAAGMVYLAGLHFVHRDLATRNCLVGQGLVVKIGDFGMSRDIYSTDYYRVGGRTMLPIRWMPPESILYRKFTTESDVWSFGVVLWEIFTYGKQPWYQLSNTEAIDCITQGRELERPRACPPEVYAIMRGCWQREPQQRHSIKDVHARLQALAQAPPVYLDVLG
Receptor tyrosine-protein kinase erbB-4 (Homo sapiens), sequence (Q15303 whole entry): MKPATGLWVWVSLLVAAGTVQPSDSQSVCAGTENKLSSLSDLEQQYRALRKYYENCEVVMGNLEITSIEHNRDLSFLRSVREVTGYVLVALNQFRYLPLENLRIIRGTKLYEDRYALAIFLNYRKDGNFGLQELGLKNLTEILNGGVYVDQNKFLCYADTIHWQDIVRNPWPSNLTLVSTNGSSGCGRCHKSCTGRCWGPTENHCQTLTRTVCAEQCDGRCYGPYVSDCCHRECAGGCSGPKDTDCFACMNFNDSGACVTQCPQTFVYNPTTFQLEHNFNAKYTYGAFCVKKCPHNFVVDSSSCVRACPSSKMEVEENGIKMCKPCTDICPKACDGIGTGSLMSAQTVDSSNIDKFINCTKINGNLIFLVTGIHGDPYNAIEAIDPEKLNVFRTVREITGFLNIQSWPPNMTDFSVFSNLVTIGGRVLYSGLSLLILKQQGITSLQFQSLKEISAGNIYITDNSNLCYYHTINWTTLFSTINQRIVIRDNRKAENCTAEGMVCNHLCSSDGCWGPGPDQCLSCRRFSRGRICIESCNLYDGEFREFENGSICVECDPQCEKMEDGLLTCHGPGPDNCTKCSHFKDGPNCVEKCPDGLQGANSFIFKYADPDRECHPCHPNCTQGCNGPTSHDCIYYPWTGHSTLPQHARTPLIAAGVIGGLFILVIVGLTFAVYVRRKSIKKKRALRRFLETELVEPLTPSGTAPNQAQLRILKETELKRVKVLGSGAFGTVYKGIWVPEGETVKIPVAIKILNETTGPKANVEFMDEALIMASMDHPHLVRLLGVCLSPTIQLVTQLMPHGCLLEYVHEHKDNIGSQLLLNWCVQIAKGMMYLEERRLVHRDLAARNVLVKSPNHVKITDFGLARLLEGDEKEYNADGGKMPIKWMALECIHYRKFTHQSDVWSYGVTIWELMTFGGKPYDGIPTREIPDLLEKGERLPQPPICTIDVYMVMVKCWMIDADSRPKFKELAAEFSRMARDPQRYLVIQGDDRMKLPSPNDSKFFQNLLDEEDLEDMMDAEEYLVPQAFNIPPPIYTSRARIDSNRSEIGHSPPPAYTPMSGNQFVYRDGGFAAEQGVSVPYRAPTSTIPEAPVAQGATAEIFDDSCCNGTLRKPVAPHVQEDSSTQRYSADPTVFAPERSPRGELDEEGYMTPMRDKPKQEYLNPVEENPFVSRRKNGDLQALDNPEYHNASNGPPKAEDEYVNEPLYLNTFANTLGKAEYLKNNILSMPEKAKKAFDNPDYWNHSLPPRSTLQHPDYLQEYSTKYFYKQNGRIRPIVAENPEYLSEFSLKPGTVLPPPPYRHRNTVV

What is called inhibition is the drop in the measured response relative to a control, in per cent. In the case of `COc1ccccc1N1CCN(c2ncnc3[nH]nc(Br)c23)CC1`, the inhibition in test [1] stood at 16%; in test [2], 17%; in test [3] it was 37%; in [4] it was 24%; in test [5], 16%; in [6] it was 27%. For the same molecule, the inhibition in [7] is 14%; in [8], 17%; in test [9] it was -4%; in test [10], 12%; in test [11] it was 34%.

For `Cc1n[nH]c2ccc(-c3cncc(OC[C@@H](N)Cc4c[nH]c5ccccc45)c3)cc12`, the inhibition in test [1] was 100%; in [2], 72%; in test [3], 14%; in test [4] it was 8%; in test [5], 3%; in test [6], -1%. The inhibition in [7] worked out at 14%; in test [8], 50%; in test [9], 10%; in [10] it was 22%; in [11], 42%.

Turning to `O=C(NCCCNc1nc(Nc2cccc(NC(=O)N3CCCC3)c2)ncc1I)c1cccs1`, the inhibition in test [1] stood at 7%; in test [2], 38%; in test [3] it was 42%; in test [4], 22%; in test [5], 16%; in test [6], 34%. In addition, the inhibition stood at 46% in test [7]; 54% in test [8]; 17% in test [9]; 25% in [10]; 84% in test [11].
